# Results collected from several papers.
# Each line is one published result; the experiments were not run side by side.
# Organism: Cryptococcus neoformans
Structure (SMILES),observed,method,strain,time,setting,endpoint,result
CCCC[C@H]1CN(c2cccc(OC(F)(F)F)c2)C(=O)CN1Cc1cncn1Cc1ccc(Cl)cc1,microbial growth,broth dilution,,,,MIC,3 to 6 µM
CCCSc1ccc2nc(NC(=O)OC)[nH]c2c1,microbial growth,broth dilution,,72 h,clinical isolate,IC90,2500 nM
Cc1c(O)c(=O)ccn1C,microbial growth,broth dilution,,48 h,,MIC,> 100 µM
CCCCC[C@H]1CN(c2cccc(OC(F)(F)F)c2)C(=O)CN1Cc1cncn1Cc1ccc(Br)cc1,microbial growth,broth dilution,,,,MIC,3 to 6 µM
CCCCCC[C@H]1C(=O)O[C@H](C)[C@H](NC(=O)c2cccc(NC=O)c2O)C(=O)O[C@@H](C)[C@@H]1OC(=O)CC(C)C,microbial growth,,,,,MIC80,2 µM
O=C(NN=Cc1ccc(O)c(Br)c1)c1cccc(Br)c1,microbial killing,,,,,MFC,1.2 µg/mL
Cl.O[C@]12C=C(c3nccc4c3[nH]c3ccccc34)[C@@H]3CCN(CCCC/C=C\CC1)C[C@@]31C[C@@H]3/C=C\CCCCN3[C@H]12,microbial growth,,ATCC90113,,,IC50,1.04 µg/mL
C[C@@H]1[C@H](O)[C@@H](C)/C=C/C=C/C=C/C=C/C=C/C=C/C=C/[C@H](O[C@@H]2O[C@H](C)[C@@H](O)[C@H](N)[C@@H]2O)C[C@@H]2O[C@](O)(C[C@@H](O)C[C@@H](O)[C@H](O)CC[C@@H](O)C[C@@H](O)CC(=O)O[C@H]1C)C[C@H](O)[C@H]2C(=O)O,microbial growth,broth dilution,,,,MIC,0.6 µg/mL
C[C@@H]1[C@H](O)[C@@H](C)/C=C/C=C/C=C/C=C/C=C/C=C/C=C/[C@H](O[C@@H]2O[C@H](C)[C@@H](O)[C@H](N)[C@@H]2O)C[C@@H]2O[C@](O)(C[C@@H](O)C[C@@H](O)[C@H](O)CC[C@@H](O)C[C@@H](O)CC(=O)O[C@H]1C)C[C@H](O)[C@H]2C(=O)O,microbial growth,,ATCC90113,,,IC50,0.45 µg/mL
Cc1ccccc1C(=O)NN=Cc1ccc(O)c(Br)c1,microbial growth,broth dilution,,,,MIC,1 µg/mL
CCCC[C@H]1CN(c2cccc(OC(F)(F)F)c2)C(=O)CN1Cc1cncn1Cc1ccc(C(F)(F)F)cc1,microbial growth,broth dilution,,,,MIC,3 to 6 µM
